# Source: PubChem (The Scripps Research Institute Molecular Screening Center)
# MsrA inh = inhibitors of bovine MsrA; purified bovine MsrA, absorbance read-out; inhibition, % at 15.5 µM; hit rate 0.75% among 360,000; AID 651718; in the data active = inhibition above about 4.5%
# MC4R ag barr = human MC4R agonism via beta-arrestin; U2OS MC4R beta-arrestin complementation, luminescence; percent of melanotan II response, DMSO zero; activation, % at 8.9 µM; hit rate 0.98% among 360,000;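 active = activation above a per-plate cutoff, the mean activation of sample wells on that plate plus 3 SD, cut at about 8% in these data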
# Target sequence (P32245 whole entry, looked up): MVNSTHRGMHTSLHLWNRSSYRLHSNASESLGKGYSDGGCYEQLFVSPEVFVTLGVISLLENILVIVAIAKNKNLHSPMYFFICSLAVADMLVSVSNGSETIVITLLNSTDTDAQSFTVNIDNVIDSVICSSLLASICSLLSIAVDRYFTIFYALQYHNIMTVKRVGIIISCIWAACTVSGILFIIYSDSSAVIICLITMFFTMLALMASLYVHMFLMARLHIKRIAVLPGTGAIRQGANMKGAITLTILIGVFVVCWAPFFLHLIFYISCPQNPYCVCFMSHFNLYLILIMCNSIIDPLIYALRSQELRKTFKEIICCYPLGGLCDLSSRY
# MsrA act = activators of bovine methionine sulfoxide reductase A; purified bovine MsrA, absorbance read-out; activation, % at 10.6 µM; hit rate 0.3% among 360,000; AID 602163; in the data active = activation above about 7.5%
# MC4R antagonist = human MC4R antagonism in cAMP assay; P32245; MC4R-expressing cells, MTII-stimulated cAMP, LANCE TR-FRET; inhibition, % at 6.5 µM; hit rate 0.48% among 360,000; AID 540295;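 active = inhibition above its plate's cutoff, the mean of tested wells on that plate plus 3 SD, cut at about 29% in these data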
#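 Material: U2OS-MC4R stable cell line | Reagent: Melanotan II challenge after compound preincubation | Doses: One concentration, 6.5 µM nominal | Incubation: 30-min compound preincubation, 1-h Melanotan II challenge, 1-h detection, room temperature | Signal: TR-FRET cAMP assay | Replicates: One well per compound, no replicates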
# MsrA activ conf = bovine methionine sulfoxide reductase A activation confirmed | activation, % at 10.6 µM | AID 602270 | shares compounds with MsrA act | purified bovine MsrA, absorbance read-out | hit rate 12% among 1,000; in the data active = activation above about 4%;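 also: enzyme coupled to thioredoxin and thioredoxin reductase with NADPH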
# Numbers stand for hits; - = inactive; . = not tested or not shown; ! = not active in a repeat. Only some compounds are listed: those with a hit (about 2.3% of all), similar ones and a draw of the others.
SMILES,MsrA inh,MC4R ag barr,MsrA act,MC4R antagonist,MsrA activ conf
COc1ccc(C(=O)N2CCC2(C)C(=O)O)cc1C(F)(F)F (stereo unspecified),-,-,-,-,.
O=C(C(=O)N1CCN(c2ccccc2)CC1)c1ccncc1,-,.,.,.,.
Cc1cccc(NC(=S)N(CCN(C)C)Cc2cc3cccc(C)c3[nH]c2=O)c1,-,-,20,-,-
O=C(O)c1ccccc1C(=O)Nc1n[nH]c(=S)s1,-,-,8.7,-,-
Cc1cc(C)cc(OCc2ccc(C(=O)N3N=C(C(F)F)CC3(O)C(F)F)o2)c1 (stereo unspecified),-,-,-,-,.
CC(=O)Nc1ccc(NC(=O)CC(C)n2ccnc2)cc1 (stereo unspecified),-,-,8.5,-,-
CC1Sc2ccc(S(=O)(=O)N3CCC(C(=O)NCc4ccc(Cl)cc4)CC3)cc2NC1=O (stereo unspecified),-,-,-,-,.
COc1cc(Cl)c(CNC[C@H]2O[C@@H](n3ccc(=O)[nH]c3=O)[C@H](O)[C@@H]2O)c(Cl)c1O,-,-,10.1,-,-
Cc1cccc(C)c1NC(=O)CN(C)C(=O)CCc1nc2sc3c(c2c(=O)[nH]1)CCCC3,-,-,8.8,-,-
Cc1cccc2c1N(CCOc1ccccc1Cl)C(=O)C2=O,-,-,8.0,-,-
CCOC(=O)N1CCN(c2c(F)cc3[nH]c(=S)[nH]c3c2Br)CC1,-,-,12,-,-
COc1cccc(CC(NC(C)=O)C(=O)NC2CCN(S(=O)(=O)c3ccc(F)cc3)CC2)c1OC (stereo unspecified),-,-,-,-,.
O=C(Nc1ccc2c(c1)OCCO2)Nc1ccc2c(c1)OCO2,-,-,-,-,.
COc1ccc(NC(=O)c2ccc(CN3CCc4ccccc4C3)cc2)cc1OC,-,-,-,-,.
COc1ccc(-n2c(=O)[nH]cc(C(=O)Nc3ccc4c(c3)OCO4)c2=O)cc1OC,-,-,12,-,-
C=CCn1c(COc2ccc(Cl)cc2)nnc1SCC(=O)NCC(=O)OCC,-,-,8.2,-,-
COC(=O)Cn1nnc(N2CCOCC2)n1,-,-,8.0,-,-
Cc1c(C)n(CCc2ccccc2)c2ncnc(NCCO)c12,-,-,10.0,-,-
O=C(O)/C=C/C(=O)Nc1ccc(Oc2ccccc2)cc1,-,-,-,-,.
COc1ccc(-n2cc(CN3CCC(OC)CC3)c(-c3cccc(F)c3)n2)cc1,-,-,8.2,-,-
O=C(Nc1ccsc1C(=O)NC1CC1)c1ccccc1,-,-,-,-,.
Cc1ccc(-n2nnnc2CNC(=O)C2CC(=O)N(c3ccc(F)cc3)C2)cc1C (stereo unspecified),-,-,7.7,-,-
COc1cc(C(C)=O)ccc1OCC(O)CNCC1(N2CCCCC2)CCCCC1 (stereo unspecified),-,-,19,-,-
CCOC(=O)CNC(=O)CSc1nc2cccnc2n1Cc1ccccc1,-,-,-,-,.
O=S(=O)(c1cccc(Cl)c1Cl)N1CCN(C(=S)NCCCN2CCOCC2)CC1,-,-,-,-,.
SMILES,MsrA inh,MC4R ag barr,MsrA act,MC4R antagonist,MsrA activ conf
Cn1c(SCc2cccc(Cl)c2)nc(C(F)(F)F)cc1=O,-,-,8.4,-,-
C[C@H](NC(=O)[C@@H]1CCCN1C(=O)[C@@H]1CCCN1C(=O)c1ccc(Cl)cc1)c1ccccc1,-,.,-,.,.
OC(COc1ccc2ccccc2c1)Cn1ccnc1 (stereo unspecified),-,-,8.1,-,-
CCc1cc(-c2nnn(CCC3COCCO3)c2CC)ccc1-c1cn(CCc2c[nH]c3ccccc23)nn1 (stereo unspecified),-,-,-,-,.
Cn1c(=O)[nH]c(=O)c2c1nc(Br)n2CCSc1ncccn1,-,-,-,-,.
Nc1ccc(S(=O)(=O)c2ccc(N)nc2)cc1,-,-,7.7,-,-
COc1ccc2nc3oc(C(=O)NCc4cccs4)cc3cc2c1,-,-,-,-,.
COc1ccccc1C(=O)OCCCN=C1NS(=O)(=O)c2ccccc21,-,-,-,-,.
O=C(Nc1ccc2c(c1)OCCO2)NC12CC3CC(CC(C3)C1)C2,-,-,9.1,-,-
COC(=O)CSC1=C(C#N)C(c2ccc(C(C)C)cc2)CC(=O)N1 (stereo unspecified),-,-,-,-,.
Cc1cc(C)c2nc(N(CCCN(C)C)C(=O)C3=COCCO3)sc2c1,-,-,-,-,.
CCNC(=O)COc1ccc(C=O)cc1OC,-,-,-,-,.
